According to ChEMBL document CHEMBL1152488, “Synthesis and evaluation of pyrido[1,2-a]pyrimidines as inhibitors of nitric oxide synthases” (Eur J Med Chem, 2009):

Target: T1, Nitric oxide synthase, inducible (Mus musculus, UniProt P29477)
T1 sequence (P29477 whole entry): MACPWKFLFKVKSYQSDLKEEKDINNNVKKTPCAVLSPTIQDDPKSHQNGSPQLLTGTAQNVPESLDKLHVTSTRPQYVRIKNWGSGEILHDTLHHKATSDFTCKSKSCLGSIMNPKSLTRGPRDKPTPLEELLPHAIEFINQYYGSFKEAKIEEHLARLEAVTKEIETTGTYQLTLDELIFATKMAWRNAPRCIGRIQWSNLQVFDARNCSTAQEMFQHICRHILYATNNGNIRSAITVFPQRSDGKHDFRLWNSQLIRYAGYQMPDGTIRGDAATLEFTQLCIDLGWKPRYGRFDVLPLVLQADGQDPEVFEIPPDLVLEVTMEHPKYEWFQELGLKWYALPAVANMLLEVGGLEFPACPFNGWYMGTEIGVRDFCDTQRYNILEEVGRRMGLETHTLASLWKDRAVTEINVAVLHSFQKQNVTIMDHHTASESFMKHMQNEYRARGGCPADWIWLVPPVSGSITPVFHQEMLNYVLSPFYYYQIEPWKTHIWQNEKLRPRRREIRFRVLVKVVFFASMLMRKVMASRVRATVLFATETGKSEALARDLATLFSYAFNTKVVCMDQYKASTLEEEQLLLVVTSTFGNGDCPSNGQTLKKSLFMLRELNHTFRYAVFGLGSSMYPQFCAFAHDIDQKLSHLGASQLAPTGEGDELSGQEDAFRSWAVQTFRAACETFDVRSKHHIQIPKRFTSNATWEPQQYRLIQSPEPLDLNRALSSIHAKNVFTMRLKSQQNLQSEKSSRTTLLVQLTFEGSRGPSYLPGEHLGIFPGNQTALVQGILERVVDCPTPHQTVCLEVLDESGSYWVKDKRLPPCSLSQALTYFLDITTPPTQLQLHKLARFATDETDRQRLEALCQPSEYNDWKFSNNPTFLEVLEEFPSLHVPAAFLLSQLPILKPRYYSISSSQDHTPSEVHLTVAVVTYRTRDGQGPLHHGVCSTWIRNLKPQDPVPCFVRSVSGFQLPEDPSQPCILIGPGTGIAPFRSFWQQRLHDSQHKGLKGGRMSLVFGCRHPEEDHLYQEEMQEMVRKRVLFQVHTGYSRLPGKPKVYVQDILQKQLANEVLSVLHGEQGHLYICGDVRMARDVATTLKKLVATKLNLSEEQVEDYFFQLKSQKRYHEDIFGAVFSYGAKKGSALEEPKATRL
Assay: Inhibition of mouse recombinant iNOS expressed in Escherichia coli assessed as conversion of [gamma-14C]L-arginine to [14C]L-citrulline by radioactive assay
Conditions: not given
In short: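 CaCl2/CaM present for nNOS (S. cerevisiae) and eNOS (E. coli) but omitted for iNOS (E. coli). Citrulline separated by Dowex cation exchange, then scintillation counting.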

Structure (SMILES)	IC50
CC1=CC2=NCC(C(=O)c3ccc4cc(C)ccc4c3)CN2C=C1.[O-][Cl+3]([O-])([O-])O (stereo not given)	29 µM
CC1=CC2=NCC(C(=O)c3ccc4cc(C)ccc4c3)CN2C(C)=C1.[O-][Cl+3]([O-])([O-])O (stereo not given)	35 µM

Other lines, results leading:

IC50	Structure (SMILES)
50 µM	CC1=CC2=NCC(C(=O)c3ccc(-c4ccc(C#N)cc4)cc3)CN2C=C1.Cl (stereo not given)
120 µM	CC1=CC2=NCC(C(=O)c3ccc(-c4ccc(Br)cc4)cc3)CN2C(C)=C1 (stereo not given)
18 µM	COc1ccc(-c2ccc(C(=O)C3CN=C4C=C(C)C=CN4C3)cc2)cc1.Cl (stereo not given)
28 µM	CC1=CC2=NCC(C(=O)c3ccc(-c4ccc(Br)cc4)cc3)CN2C=C1.[O-][Cl+3]([O-])([O-])O (stereo not given)

Target: T2, Nitric oxide synthase 3 (Bos taurus) (UniProt P29473)
T2 sequence (whole entry): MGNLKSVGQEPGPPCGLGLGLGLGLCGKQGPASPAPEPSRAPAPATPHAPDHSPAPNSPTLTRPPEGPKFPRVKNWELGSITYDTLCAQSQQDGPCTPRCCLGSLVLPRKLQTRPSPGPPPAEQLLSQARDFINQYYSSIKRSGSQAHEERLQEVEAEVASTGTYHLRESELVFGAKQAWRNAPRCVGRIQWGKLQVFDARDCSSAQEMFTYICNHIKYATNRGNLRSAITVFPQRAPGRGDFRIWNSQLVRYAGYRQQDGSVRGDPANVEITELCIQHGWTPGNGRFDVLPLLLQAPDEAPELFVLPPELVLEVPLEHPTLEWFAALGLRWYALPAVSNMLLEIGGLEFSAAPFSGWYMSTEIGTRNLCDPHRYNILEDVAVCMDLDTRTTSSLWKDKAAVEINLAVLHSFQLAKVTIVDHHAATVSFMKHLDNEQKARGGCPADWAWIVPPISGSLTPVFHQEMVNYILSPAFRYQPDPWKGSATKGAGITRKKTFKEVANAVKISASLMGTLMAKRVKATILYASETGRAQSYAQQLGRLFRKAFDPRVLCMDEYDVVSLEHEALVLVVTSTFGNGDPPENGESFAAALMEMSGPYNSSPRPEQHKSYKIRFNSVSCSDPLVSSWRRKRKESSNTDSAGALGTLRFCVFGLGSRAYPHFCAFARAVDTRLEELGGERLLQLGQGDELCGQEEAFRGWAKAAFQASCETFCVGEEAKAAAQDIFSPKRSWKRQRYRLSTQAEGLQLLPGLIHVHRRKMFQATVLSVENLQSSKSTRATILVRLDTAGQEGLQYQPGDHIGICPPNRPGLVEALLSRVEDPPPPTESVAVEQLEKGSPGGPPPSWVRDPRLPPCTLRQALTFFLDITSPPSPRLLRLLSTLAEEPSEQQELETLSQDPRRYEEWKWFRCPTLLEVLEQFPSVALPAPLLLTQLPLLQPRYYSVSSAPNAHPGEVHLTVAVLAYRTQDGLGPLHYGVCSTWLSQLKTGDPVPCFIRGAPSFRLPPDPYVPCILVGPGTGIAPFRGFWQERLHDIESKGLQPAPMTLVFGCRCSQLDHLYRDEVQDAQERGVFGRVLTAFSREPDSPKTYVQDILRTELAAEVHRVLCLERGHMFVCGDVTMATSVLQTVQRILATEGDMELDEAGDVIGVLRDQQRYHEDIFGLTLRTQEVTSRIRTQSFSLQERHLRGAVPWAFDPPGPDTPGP
Assay: Inhibition of bovine eNOS expressed in insect Sf9 cells assessed as residual activity at 100 uM by Griess assay relative to control
Conditions: not given
In short: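 Bovine eNOS from Sf9 cells. Reaction: triethanolamine buffer pH 7.5, 0.5 mM Ca2+, 10 µg/ml CaM, 10 µM H4B, FAD, FMN, 0.5 mM NADPH, 1 mM L-arginine, with 100 µM compound, 20 min at 37 °C. After NADPH removal by LDH/pyruvate, nitrite measured by Griess at 543 nm. Expressed as % residual activity versus 1% DMSO control, 5 experiments.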

Structure (SMILES)	Activity
O=C(c1ccc(Br)cc1)C1CN=C2C=CC=CN2C1 (stereo not given)	86%
CC1=CC2=NCC(C(=O)c3ccc4cc(C)ccc4c3)CN2C=C1.[O-][Cl+3]([O-])([O-])O (stereo not given)	49%
CC1=CC=CC2=NCC(C(=O)c3ccc(Br)cc3)CN12 (stereo not given)	93%
O=C(c1ccc2ccccc2c1)C1CN=C2C=CC=CN2C1 (stereo not given)	80%
COc1ccc(C(=O)C2CN=C3C=CC=C(C)N3C2)cc1OC.[O-][Cl+3]([O-])([O-])O (stereo not given)	90%
O=C(c1ccc(Cl)c(Cl)c1)C1CN=C2C=CC=CN2C1.[O-][Cl+3]([O-])([O-])O (stereo not given)	83%
CC1=CC2=NCC(C(=O)c3ccc(Br)cc3)CN2C=C1 (stereo not given)	72%
CC1=CC2=NCC(C(=O)c3ccc4ccccc4c3)CN2C=C1 (stereo not given)	50%
CC(=N)NCc1cccc(CN)c1	107%

System: not listed separately
Assay: Lipophilicity, log D at pH 7.4 by HPLC method
Conditions: buffer

Structure (SMILES)	logD
COc1ccc(C(=O)C2CN=C3C=CC=C(C)N3C2)cc1OC.[O-][Cl+3]([O-])([O-])O (stereo not given)	1.5
O=C(c1ccc(Cl)c(Cl)c1)C1CN=C2C=CC=CN2C1.[O-][Cl+3]([O-])([O-])O (stereo not given)	1.8
CC1=CC2=NCC(C(=O)c3ccc4ccccc4c3)CN2C=C1 (stereo not given)	1.7
CC1=CC2=NCC(C(=O)c3ccc4cc(C)ccc4c3)CN2C(C)=C1.[O-][Cl+3]([O-])([O-])O (stereo not given)	2.2
CC1=CC2=NCC(C(=O)c3ccc(-c4ccc(Br)cc4)cc3)CN2C=C1.[O-][Cl+3]([O-])([O-])O (stereo not given)	2.7

System: RAW264.7
Assay: Cytotoxicity against mouse RAW264.7 cells at 100 uM
Type: cell-based
Conditions: raw264.7, 100 µM

Structure (SMILES)	Activity
CC1=CC2=NCC(C(=O)c3ccc4cc(C)ccc4c3)CN2C=C1.[O-][Cl+3]([O-])([O-])O (stereo not given)	Non-toxic
COc1ccc(C(=O)C2CN=C3C=CC=C(C)N3C2)cc1OC.[O-][Cl+3]([O-])([O-])O (stereo not given)	Non-toxic
CC1=CC2=NCC(C(=O)c3ccc(-c4ccc(C#N)cc4)cc3)CN2C=C1.Cl (stereo not given)	Non-toxic
O=C(c1ccc(Cl)c(Cl)c1)C1CN=C2C=CC=CN2C1.[O-][Cl+3]([O-])([O-])O (stereo not given)	Non-toxic
CC1=CC2=NCC(C(=O)c3ccc4cc(C)ccc4c3)CN2C(C)=C1.[O-][Cl+3]([O-])([O-])O (stereo not given)	Non-toxic
COc1ccc(-c2ccc(C(=O)C3CN=C4C=C(C)C=CN4C3)cc2)cc1.Cl (stereo not given)	Non-toxic
CC1=CC2=NCC(C(=O)c3ccc(-c4ccc(Br)cc4)cc3)CN2C=C1.[O-][Cl+3]([O-])([O-])O (stereo not given)	Non-toxic

Target: T3, Nitric oxide synthase, inducible (Mus musculus) (UniProt P29477)
T3 sequence (whole entry): T1 sequence (P29477 whole entry)
Assay: Inhibition of mouse recombinant iNOS expressed in Escherichia coli assessed as conversion of [gamma-14C]L-arginine to [14C]L-citrulline at 100 uM by radioactive assay relative to control
Parameters: scale not given: the % may be the effect or the level left
Conditions: not given
In short: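 Purified enzymes: rat nNOS from S. cerevisiae, murine iNOS and bovine eNOS from E. coli. Reaction 5 min at 37 °C in 50 mM Hepes pH 7.4 with DTT, 1 mM NADPH, H4B, FAD, FMN, [14C]L-arginine (2.5 µM L-arginine) and 100 µM compound in 1% DMSO. nNOS/eNOS also got 1 mM CaCl2 and CaM, which iNOS lacked. [14C]citrulline isolated on Dowex and counted by scintillation; % of DMSO control, n=3.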

Structure (SMILES)	Activity
CC1=CC2=NCC(C(=O)c3ccc4cc(C)ccc4c3)CN2C=C1.[O-][Cl+3]([O-])([O-])O (stereo not given)	13%
COc1ccc(C(=O)C2CN=C3C=CC=C(C)N3C2)cc1OC.[O-][Cl+3]([O-])([O-])O (stereo not given)	91%
O=C(c1ccc(Cl)c(Cl)c1)C1CN=C2C=CC=CN2C1.[O-][Cl+3]([O-])([O-])O (stereo not given)	85%
CC1=CC2=NCC(C(=O)c3ccc4cc(C)ccc4c3)CN2C(C)=C1.[O-][Cl+3]([O-])([O-])O (stereo not given)	28%

More lines, now with the values ahead:

Activity	Structure (SMILES)
18%	CC1=CC2=NCC(C(=O)c3ccc(-c4ccc(C#N)cc4)cc3)CN2C=C1.Cl (stereo not given)
35%	CC1=CC2=NCC(C(=O)c3ccc(-c4ccc(Br)cc4)cc3)CN2C(C)=C1 (stereo not given)
13%	COc1ccc(-c2ccc(C(=O)C3CN=C4C=C(C)C=CN4C3)cc2)cc1.Cl (stereo not given)
19%	CC1=CC2=NCC(C(=O)c3ccc(-c4ccc(Br)cc4)cc3)CN2C=C1.[O-][Cl+3]([O-])([O-])O (stereo not given)
